Like-named read-outs stand apart in the source and are kept apart here.

Usually IC50 stands for the concentration that gives 50% inhibition.

One series concerns HCT-116 (colon cancer). Kind of series: MTT cytotoxicity assay, HCT-116 colon cancer cells. The conditions noted are these: read-out: IC50 against HCT-116. The class given is cell-based, human. In a few lines:
(§1)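 Cells (HCT116 or normal dermal fibroblasts) were obtained from ATCC, seeded per doubling time, and grown in RPMI at 37 °C, humidified 5% CO₂. After 48 h exposure to increasing test compound concentrations, MTT at 5 mg ml⁻¹ working concentration was added for 3 h in the dark, followed by DMSO solubilisation with shaking. OD was read at 570/630 nm, viability expressed as treated/untreated × 100, and IC50 ±SD reported from duplicate wells, ≥3 independent runs.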
In general terms: Tetrazolium assays rely on reduction of a dye to a coloured formazan, in cell work by metabolically active cells.

The next series deals with A549 (lung cancer). In words: MTT cytotoxicity assay, A549 lung cancer cells. It counts as cell-based, human. As to conditions: for IC50: read-out: IC50 against A549; for lipophilic efficiency (LLE): from cytotoxicity IC50 at A549, DataWarrior. In a few lines:
(§2)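 Cells from ATCC, seeded at densities set by doubling time and kept in RPMI at 37 °C, 5% CO₂. They were exposed to increasing concentrations for 48 h. MTT at 5 mg ml⁻¹ working concentration was added for 3 h in the dark, and crystals were dissolved in DMSO. […] LLE was estimated from these IC50 values and compound physicochemical properties.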

The test system of series [1] is normal dermal fibroblast cells. Kind of series: MTT cytotoxicity assay, normal fibroblasts. It counts as cell-based. The conditions noted are these: 48 h, read-out: IC50 against normal fibroblasts. In a few lines: as §1
The subject of a further series is A549 cell migration. In words: Wound healing. It counts as cell-based, human. The conditions noted are these: A549 cells, 24 h, control 0%; for inhibition of cell migration at IC50: compound at IC50 concentration; for inhibition of cell migration at Sub IC50: compound at sub-IC50 concentration. In a few lines:
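A549 cells were seeded at 35 000 per culture insert and grown 24 h. Proliferation was blocked with 10 μg ml⁻¹ mitomycin C for 2 h, then cells were washed three times. Cells were exposed to two test concentrations (full and sub-level) and the wound imaged at 0 and 24 h. Wound width was measured, and migration inhibition expressed against the untreated control (0%).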

The target of a further series is EGFR kinase (Homo sapiens, UniProt P00533). In words: EGFR kinase inhibition. It counts as biochemical. As to conditions: three independent replicates.
Chain of EGFR kinase (P00533 25-1210): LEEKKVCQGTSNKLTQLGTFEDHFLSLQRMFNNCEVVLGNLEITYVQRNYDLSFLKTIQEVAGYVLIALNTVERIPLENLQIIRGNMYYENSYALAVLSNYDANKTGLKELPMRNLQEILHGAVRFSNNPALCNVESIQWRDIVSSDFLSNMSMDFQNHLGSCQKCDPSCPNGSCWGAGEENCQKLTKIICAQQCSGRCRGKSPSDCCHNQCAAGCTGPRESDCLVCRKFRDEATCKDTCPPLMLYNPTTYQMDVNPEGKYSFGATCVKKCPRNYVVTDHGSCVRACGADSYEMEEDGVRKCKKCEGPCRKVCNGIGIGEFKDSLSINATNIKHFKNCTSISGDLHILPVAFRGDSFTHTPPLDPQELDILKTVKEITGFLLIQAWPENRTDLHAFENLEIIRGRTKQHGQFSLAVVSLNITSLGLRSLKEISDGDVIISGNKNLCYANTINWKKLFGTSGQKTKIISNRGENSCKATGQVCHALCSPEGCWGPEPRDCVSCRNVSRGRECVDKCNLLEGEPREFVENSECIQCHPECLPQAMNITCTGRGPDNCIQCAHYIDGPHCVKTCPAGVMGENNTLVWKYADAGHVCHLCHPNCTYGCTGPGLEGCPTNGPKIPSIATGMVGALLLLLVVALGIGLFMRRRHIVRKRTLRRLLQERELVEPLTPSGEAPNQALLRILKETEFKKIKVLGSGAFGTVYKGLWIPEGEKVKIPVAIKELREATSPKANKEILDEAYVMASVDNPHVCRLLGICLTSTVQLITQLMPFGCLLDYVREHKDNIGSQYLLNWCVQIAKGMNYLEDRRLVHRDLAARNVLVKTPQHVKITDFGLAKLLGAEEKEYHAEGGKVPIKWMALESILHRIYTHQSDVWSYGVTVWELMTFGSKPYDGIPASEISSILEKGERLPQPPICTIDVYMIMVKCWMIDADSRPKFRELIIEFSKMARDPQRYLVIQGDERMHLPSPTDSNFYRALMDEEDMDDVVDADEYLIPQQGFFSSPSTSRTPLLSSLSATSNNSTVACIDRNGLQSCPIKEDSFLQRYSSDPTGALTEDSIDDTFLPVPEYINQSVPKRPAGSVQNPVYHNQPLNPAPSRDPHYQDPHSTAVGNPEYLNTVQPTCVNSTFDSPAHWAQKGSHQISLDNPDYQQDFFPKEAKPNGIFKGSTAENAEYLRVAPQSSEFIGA
The next series has as its system T47-D (breast cancer). Kind of series: MTT cytotoxicity assay, T47-D breast cancer cells. It counts as cell-based, human. The conditions noted are these: for IC50: read-out: IC50 against T47-D, MTT, 48 h treatment, ±SD, n = 9; for lipophilic efficiency (LLE): from cytotoxicity IC50 at T47-D (printed H47-D), DataWarrior. In a few lines: as §2
The mark [2] stands for this setting: MTT, 48 h treatment, ±SD, n = 9.

Regarding `O=c1[nH]cc(F)c(=O)[nH]1` [5-FU, reference compound], the IC50 in the series on HCT-116 (colon cancer) (setting [2]) came to 11 ± 0.7 µM.
For `C#CCOc1ccc(/C=N\NC(=O)c2ccccc2)cc1` [7a, (Z)-N′-(4-(prop-2-yn-1-yloxy)benzylidene)benzohydrazide], the IC50 was 200 ± 4 µM in the series on A549 (lung cancer) (Homo sapiens, A549, 48 h); 237 ± 6 µM with HCT-116 (colon cancer) (Homo sapiens, HCT-116, 48 h); > 500 µM in series [1].
Take `C#CCOc1ccc(/C=N\Nc2ccc([N+](=O)[O-])cc2[N+](=O)[O-])cc1` [7c, (Z)-1-(2,4-dinitrophenyl)-2-(4-(prop-2-yn-1-yloxy)benzylidene)hydrazine]: the concentration for half-maximal inhibition (IC50) with A549 (lung cancer) (Homo sapiens, A549, 48 h) is 156 ± 4 µM; with HCT-116 (colon cancer) (Homo sapiens, HCT-116, 48 h), 209 ± 5 µM; in series [1], > 500 µM.
In the same order, the values of `C#CCOc1ccc(/C=N\NC(N)=S)cc1` [7d, (Z)-2-(4-(prop-2-yn-1-yloxy)benzylidene)hydrazine-1-carbothioamide] are 128 ± 5 µM, 261 ± 6 µM and > 500 µM.
Regarding `O=C(Cn1cc(COc2ccc(/C=N/NC(=O)c3ccccc3)cc2)nn1)Nc1nc2ccccc2s1` [8a, (E)-N-(benzo[d]thiazol-2-yl)-2-(4-((4-((2-benzoylhydrazono)-methyl)phenoxy)methyl)-1H-1,2,3-triazol-1-yl)acetamide], the “inhibition of cell migration at IC50” value in the series with A549 cell migration was 92.4%. In the series with A549 cell migration, the “inhibition of cell migration at Sub IC50” value is 44.8%. Besides, the IC50 is 18 ± 1 µM in the series with A549 (lung cancer) (Homo sapiens, A549, 48 h); 17 ± 1 µM in the series with T47-D (breast cancer); 84 ± 3 µM in the series on HCT-116 (colon cancer) (Homo sapiens, HCT-116, 48 h); > 500 µM in series [1]. The “% of EGFR inhibition” value on EGFR kinase came to 98.5 ± 3.1%.
On to `Cc1ccc2nc(NC(=O)Cn3cc(COc4ccc(/C=N/NC(=O)c5ccccc5)cc4)nn3)sc2c1` [8b, (E)-2-(4-((4-((2-benzoylhydrazono)methyl)phenoxy)methyl)-1H-1,2,3-triazol-1-yl)-N-(6-methylbenzo[d]thiazol-2-yl)acetamide], for which, in the series with A549 cell migration, the “inhibition of cell migration at IC50” value is given as 78.9%. The “inhibition of cell migration at Sub IC50” value in the series on A549 cell migration was found to be 49.8%. Besides, the IC50 in the series on A549 (lung cancer) (Homo sapiens, A549, 48 h) is 21 ± 1 µM; in the series on T47-D (breast cancer), 13 ± 1 µM; in the series with HCT-116 (colon cancer) (Homo sapiens, HCT-116, 48 h) it was 94 ± 1 µM; in series [1], > 500 µM. For the same compound, on EGFR kinase, the “% of EGFR inhibition” value is on record as 96.8 ± 2.1%.
With `CS(=O)(=O)c1ccc2nc(NC(=O)Cn3cc(COc4ccc(/C=N/NC(=O)c5ccccc5)cc4)nn3)sc2c1` [8c, (E)-2-(4-((4-((2-benzoylhydrazono)methyl)phenoxy)methyl)-1H-1,2,3-triazol-1-yl)-N-(6-(methylsulfonyl)benzo[d]thiazol-2-yl)acetamide], the half-inhibitory concentration (IC50) is 25 ± 1 µM in the series with A549 (lung cancer) (Homo sapiens, A549, 48 h); 48 ± 2 µM in the series with HCT-116 (colon cancer) (Homo sapiens, HCT-116, 48 h); > 500 µM in series [1]. Besides, the “lipophilic efficiency (LLE)” value in the series with A549 (lung cancer) turned out to be 1.84; in the series with T47-D (breast cancer), 1.93. The “% of EGFR inhibition” value at EGFR kinase was found to be 92.3 ± 3.1%.
`O=C(Cn1cc(COc2ccc(/C=N/NC(=O)c3ccncc3)cc2)nn1)Nc1nc2ccccc2s1` [8d, (E)-N-(benzo[d]thiazol-2-yl)-2-(4-((4-((2-isonicotinoylhydrazono)methyl)phenoxy)methyl)-1H-1,2,3-triazol-1-yl)acetamide]: the half-inhibitory concentration (IC50) in the series with A549 (lung cancer) (Homo sapiens, A549, 48 h) is 38 ± 2 µM; in the series with HCT-116 (colon cancer) (Homo sapiens, HCT-116, 48 h) it was 100 ± 2 µM; in series [1], > 500 µM.
For the compound `Cc1ccc2nc(NC(=O)Cn3cc(COc4ccc(/C=N/NC(=O)c5ccncc5)cc4)nn3)sc2c1` [8e, (E)-2-(4-((4-((2-isonicotinoylhydrazono)methyl)phenoxy)methyl)-1H-1,2,3-triazol-1-yl)-N-(6-methylbenzo[d]thiazol-2-yl)acetamide], the IC50 in the series on A549 (lung cancer) (Homo sapiens, A549, 48 h) was 92 ± 2 µM; in the series with HCT-116 (colon cancer) (Homo sapiens, HCT-116, 48 h) it was 207 ± 5 µM; in series [1], > 500 µM.
`CS(=O)(=O)c1ccc2nc(NC(=O)Cn3cc(COc4ccc(/C=N/NC(=O)c5ccncc5)cc4)nn3)sc2c1` [8f, (E)-2-(4-((4-((2-isonicotinoylhydrazono)methyl)phenoxy)methyl)-1H-1,2,3-triazol-1-yl)-N-(6-(methylsulfonyl)benzo[d]thiazol-2-yl)acetamide]: the IC50 in the series with A549 (lung cancer) (Homo sapiens, A549, 48 h) is 38 ± 2 µM; with HCT-116 (colon cancer) (Homo sapiens, HCT-116, 48 h), 149 ± 3 µM; in series [1] it was > 500 µM. For the same compound, the “lipophilic efficiency (LLE)” value was 2.66 in the series with A549 (lung cancer) and 2.58 with T47-D (breast cancer).
For the compound `O=C(Cn1cc(COc2ccc(/C=N\Nc3ccc([N+](=O)[O-])cc3[N+](=O)[O-])cc2)nn1)Nc1nc2ccccc2s1` [8g, (Z)-N-(benzo[d]thiazol-2-yl)-2-(4-((4-((2-(2,4-dinitrophenyl)hydrazono)methyl)phenoxy)methyl)-1H-1,2,3-triazol-1-yl)acetamide], the IC50 is 103 ± 5 µM with A549 (lung cancer) (Homo sapiens, A549, 48 h); 109 ± 3 µM in the series with HCT-116 (colon cancer) (Homo sapiens, HCT-116, 48 h); > 500 µM in series [1].
For `CS(=O)(=O)c1ccc2nc(NC(=O)Cn3cc(COc4ccc(/C=N\Nc5ccc([N+](=O)[O-])cc5[N+](=O)[O-])cc4)nn3)sc2c1` [8i, (Z)-2-(4-((4-((2-(2,4-dinitrophenyl)hydrazono)methyl)phenoxy)methyl)-1H-1,2,3-triazol-1-yl)-N-(6-(methylsulfonyl)benzo[d]thiazol-2-yl)acetamide], the IC50 in the series with A549 (lung cancer) (Homo sapiens, A549, 48 h) is 89 ± 4 µM; in the series with HCT-116 (colon cancer) (Homo sapiens, HCT-116, 48 h) it was 162 ± 5 µM; in series [1] it was > 500 µM. In addition, the “lipophilic efficiency (LLE)” value with A549 (lung cancer) turned out to be 1.50; in the series on T47-D (breast cancer), 1.52.
As to `NC(=S)N/N=C\c1ccc(OCc2cn(CC(=O)Nc3nc4ccccc4s3)nn2)cc1` [8j, (Z)-N-(benzo[d]thiazol-2-yl)-2-(4-((4-((2-carbamothioylhydrazono)methyl)phenoxy)methyl)-1H-1,2,3-triazol-1-yl)acetamide], the half-inhibitory concentration (IC50) in the series with A549 (lung cancer) (Homo sapiens, A549, 48 h) was 63 ± 2 µM; with HCT-116 (colon cancer) (Homo sapiens, HCT-116, 48 h), 190 ± 4 µM; in series [1], > 500 µM. In addition, the “lipophilic efficiency (LLE)” value in the series with A549 (lung cancer) worked out at 1.82; with T47-D (breast cancer) it was 1.81.
As for `Cc1ccc2nc(NC(=O)Cn3cc(COc4ccc(/C=N\NC(N)=S)cc4)nn3)sc2c1` [8k, (Z)-2-(4-((4-((2-carbamothioylhydrazono)methyl)phenoxy)methyl)-1H-1,2,3-triazol-1-yl)-N-(6-methylbenzo[d]thiazol-2-yl)acetamide], the IC50 with A549 (lung cancer) (Homo sapiens, A549, 48 h) is 138 ± 4 µM; in the series on HCT-116 (colon cancer) (Homo sapiens, HCT-116, 48 h), 170 ± 7 µM; in series [1] it was > 500 µM.
The corresponding values for `CS(=O)(=O)c1ccc2nc(NC(=O)Cn3cc(COc4ccc(/C=N\NC(N)=S)cc4)nn3)sc2c1` [8l, (Z)-2-(4-((4-((2-carbamothioylhydrazono)methyl)phenoxy)methyl)-1H-1,2,3-triazol-1-yl)-N-(6-(methylsulfonyl)benzo[d]thiazol-2-yl)acetamide] are 142 ± 3 µM, 180 ± 4 µM and > 500 µM.
As for `N.N.[Cl][Pt][Cl]` [Cisplatin, reference compound], the IC50 with A549 (lung cancer) (setting [2]) is 22 ± 1 µM.

These data come from PMC11792500 (RSC Advances, 2025).
